Measured values taken from ChEMBL document CHEMBL4689842, “EUbOPEN Chemogenomics Library wave 1” (2021).

Test system: HEK-293T
Assay: Multiplex assay against HEK293T;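 on Population Tubulin-Different-Phenotype (%): share of the cells with healthy nuclei that show this phenotype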
Assay type: toxicity, cell-based
Conditions: human
Procedure, shortened: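 Values for tubulin, mitochondrial-mass and membrane-permeability phenotypes are per cents of cells with healthy nuclei. These cells were identified by CellPathfinder machine-learning gating of live cells that had been stained at seeding with Hoechst33342, BioTracker Green Microtubule Cytoskeleton Dye, MitoTracker Red and Annexin V Alexa Fluor 680 and imaged on a CQ1 microscope at 37°C and 5% CO2 after compound addition. The gating first set Hoechst high-intensity objects apart from normal cells, then split normal cells into healthy, pyknosed or fragmented nuclei, and pyknosed cells into mitotic or apoptotic.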

[1] = 12 h, 1 µM, compound concentration 1 uM, replicate 1
[2] = 12 h, 1 µM, compound concentration 1 uM, replicate 2
[3] = 12 h, 10 µM, compound concentration 10 uM, replicate 1
[4] = 12 h, 10 µM, compound concentration 10 uM, replicate 2
[5] = 24 h, 1 µM, compound concentration 1 uM, replicate 1
[6] = 24 h, 1 µM, compound concentration 1 uM, replicate 2
[7] = 24 h, 10 µM, compound concentration 10 uM, replicate 1
[8] = 24 h, 10 µM, compound concentration 10 uM, replicate 2
[9] = 48 h, 1 µM, compound concentration 1 uM, replicate 1
[10] = 48 h, 1 µM, compound concentration 1 uM, replicate 2
[11] = 48 h, 10 µM, compound concentration 10 uM, replicate 1
[12] = 48 h, 10 µM, compound concentration 10 uM, replicate 2

## CCn1c(=O)c(-c2ccc(-c3cncs3)cc2Cl)cc2cnc(Nc3ccc(N4CCN(C)CC4)cc3)nc21
[1]
  Population Apoptotic (%): 34%
  Population Fragmented Nuclei (%): 7%
  Population Healthy Nuclei (%): 46%
  Population Hoechst High Intensity Objects (%): 14%
  Population Membrane Permeable-Phenotype (%): 2%
  Population Mitochondria Different-Phenotype (%): 79%
  Population Mitotic Cells (%): 65%
  Population Normal (%): 85%
  Population Pyknosed Nuclei (%): 46%
  Population Tubulin-Different-Phenotype (%): 55%
  Total Cell Count: 232
[2]
  Population Apoptotic (%): 10%
  Population Fragmented Nuclei (%): 5%
  Population Healthy Nuclei (%): 48%
  Population Hoechst High Intensity Objects (%): 2%
  Population Membrane Permeable-Phenotype (%): 9%
  Population Mitochondria Different-Phenotype (%): 13%
  Population Mitotic Cells (%): 89%
  Population Normal (%): 97%
  Population Pyknosed Nuclei (%): 45%
  Population Tubulin-Different-Phenotype (%): 18%
  Total Cell Count: 288
[3]
  Population Apoptotic (%): 52%
  Population Fragmented Nuclei (%): 47%
  Population Healthy Nuclei (%): 21%
  Population Hoechst High Intensity Objects (%): 62%
  Population Membrane Permeable-Phenotype (%): 5%
  Population Mitochondria Different-Phenotype (%): 93%
  Population Mitotic Cells (%): 47%
  Population Normal (%): 37%
  Population Pyknosed Nuclei (%): 30%
  Population Tubulin-Different-Phenotype (%): 93%
  Total Cell Count: 1090
[4]
  Population Apoptotic (%): 15%
  Population Fragmented Nuclei (%): 7%
  Population Healthy Nuclei (%): 55%
  Population Hoechst High Intensity Objects (%): 4%
  Population Membrane Permeable-Phenotype (%): 20%
  Population Mitochondria Different-Phenotype (%): 16%
  Population Mitotic Cells (%): 84%
  Population Normal (%): 95%
  Population Pyknosed Nuclei (%): 37%
  Population Tubulin-Different-Phenotype (%): 38%
  Total Cell Count: 174
[5]
  Population Apoptotic (%): 57%
  Population Fragmented Nuclei (%): 11%
  Population Healthy Nuclei (%): 42%
  Population Hoechst High Intensity Objects (%): 14%
  Population Membrane Permeable-Phenotype (%): 2%
  Population Mitochondria Different-Phenotype (%): 55%
  Population Mitotic Cells (%): 42%
  Population Normal (%): 85%
  Population Pyknosed Nuclei (%): 45%
  Population Tubulin-Different-Phenotype (%): 45%
  Total Cell Count: 233
[6]
  Population Apoptotic (%): 12%
  Population Fragmented Nuclei (%): 4%
  Population Healthy Nuclei (%): 65%
  Population Hoechst High Intensity Objects (%): 1%
  Population Membrane Permeable-Phenotype (%): 8%
  Population Mitochondria Different-Phenotype (%): 15%
  Population Mitotic Cells (%): 87%
  Population Normal (%): 98%
  Population Pyknosed Nuclei (%): 29%
  Population Tubulin-Different-Phenotype (%): 31%
  Total Cell Count: 358
[7]
  Population Apoptotic (%): 59%
  Population Fragmented Nuclei (%): 59%
  Population Healthy Nuclei (%): 8%
  Population Hoechst High Intensity Objects (%): 71%
  Population Membrane Permeable-Phenotype (%): 0%
  Population Mitochondria Different-Phenotype (%): 92%
  Population Mitotic Cells (%): 40%
  Population Normal (%): 28%
  Population Pyknosed Nuclei (%): 31%
  Population Tubulin-Different-Phenotype (%): 97%
  Total Cell Count: 1552
[8]
  Population Apoptotic (%): 30%
  Population Fragmented Nuclei (%): 11%
  Population Healthy Nuclei (%): 57%
  Population Hoechst High Intensity Objects (%): 4%
  Population Membrane Permeable-Phenotype (%): 15%
  Population Mitochondria Different-Phenotype (%): 39%
  Population Mitotic Cells (%): 69%
  Population Normal (%): 95%
  Population Tubulin-Different-Phenotype (%): 64%
  Total Cell Count: 177
[9]
  Population Apoptotic (%): 50%
  Population Fragmented Nuclei (%): 14%
  Population Healthy Nuclei (%): 57%
  Population Hoechst High Intensity Objects (%): 13%
  Population Membrane Permeable-Phenotype (%): 3%
  Population Mitochondria Different-Phenotype (%): 33%
  Population Mitotic Cells (%): 49%
  Population Normal (%): 86%
  Population Pyknosed Nuclei (%): 28%
  Population Tubulin-Different-Phenotype (%): 36%
  Total Cell Count: 308
[10]
  Population Apoptotic (%): 11%
  Population Fragmented Nuclei (%): 6%
  Population Healthy Nuclei (%): 80%
  Population Hoechst High Intensity Objects (%): 3%
  Population Membrane Permeable-Phenotype (%): 7%
  Population Mitochondria Different-Phenotype (%): 4%
  Population Mitotic Cells (%): 88%
  Population Normal (%): 96%
  Population Pyknosed Nuclei (%): 13%
  Population Tubulin-Different-Phenotype (%): 29%
  Total Cell Count: 591
[11]
  Population Apoptotic (%): 64%
  Population Fragmented Nuclei (%): 72%
  Population Healthy Nuclei (%): 6%
  Population Hoechst High Intensity Objects (%): 74%
  Population Membrane Permeable-Phenotype (%): 0%
  Population Mitochondria Different-Phenotype (%): 84%
  Population Mitotic Cells (%): 35%
  Population Normal (%): 25%
  Population Pyknosed Nuclei (%): 20%
  Population Tubulin-Different-Phenotype (%): 75%
  Total Cell Count: 1798
[12]
  Population Apoptotic (%): 36%
  Population Fragmented Nuclei (%): 8%
  Population Healthy Nuclei (%): 70%
  Population Hoechst High Intensity Objects (%): 4%
  Population Membrane Permeable-Phenotype (%): 9%
  Population Mitochondria Different-Phenotype (%): 25%
  Population Mitotic Cells (%): 63%
  Population Normal (%): 95%
  Population Tubulin-Different-Phenotype (%): 63%
  Total Cell Count: 238
